Sampled rows, rich in hits. Any-hit rate of the full collection: about 4.1%.
SMARCA2 act = increases SMARCA2 function in MMTV reporter cells | MG213 cells, MMTV-luciferase reporter, dexamethasone, overnight | activation, % at 9.1 µM | AID 652017 | 370,000 compounds, 1% hits; in the data active = activation above about 7.8%;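 note: 0% = vehicle wells and 100% = reference activator wells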
TbMetRS inhib = Trypanosoma brucei MetRS inhibition; purified T. brucei MetRS, ATP depletion, Kinase-Glo luminescence; inhibition, % at 11.9 µM; 360,000 compounds, 0.4% hits; AID 624268;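 active = inhibition above a per-plate cutoff of the control wells' mean inhibition plus 3 SD, cut at about 5.5% in these data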;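 note: 0% = DMSO wells median and 100% = median of wells with control inhibitor compound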
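Dosing: 11.9 µM single point; system: parasite MetRS enzyme; technique: luminescence of leftover ATP; times: 15 min enzyme-compound preincubation, 2 h reaction, 10 min detection, 25 °C; replicates: each compound tested once; read-out basis: percent inhibition relative to median high and low control wells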
TAG inh = triacylglycerol accumulation inhibition. H9c2 cells, Nile Red lipid (TAG) fluorescence; cells loaded with 200 µM oleic acid. inhibition, % at 12.5 µM. 230,000 compounds, 0.66% hits. AID 651582;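 active = pattern-corrected inhibition of lipid staining of at least 50% with the nuclear-stain viability signal not falling by more than 50%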;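 note: 0% = DMSO wells and 100% = triacsin C control wells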
AHR act = activates the human aryl hydrocarbon receptor. P35869. AHR-responsive luciferase reporter cells, luminescence. activation, % at 5 µM. 320,000 compounds, 2.5% hits. AID 2796; in the data active = activation above about 47%;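 note: 0% = vehicle wells and 100% = reference agonist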
Target sequence (P35869 whole entry, looked up): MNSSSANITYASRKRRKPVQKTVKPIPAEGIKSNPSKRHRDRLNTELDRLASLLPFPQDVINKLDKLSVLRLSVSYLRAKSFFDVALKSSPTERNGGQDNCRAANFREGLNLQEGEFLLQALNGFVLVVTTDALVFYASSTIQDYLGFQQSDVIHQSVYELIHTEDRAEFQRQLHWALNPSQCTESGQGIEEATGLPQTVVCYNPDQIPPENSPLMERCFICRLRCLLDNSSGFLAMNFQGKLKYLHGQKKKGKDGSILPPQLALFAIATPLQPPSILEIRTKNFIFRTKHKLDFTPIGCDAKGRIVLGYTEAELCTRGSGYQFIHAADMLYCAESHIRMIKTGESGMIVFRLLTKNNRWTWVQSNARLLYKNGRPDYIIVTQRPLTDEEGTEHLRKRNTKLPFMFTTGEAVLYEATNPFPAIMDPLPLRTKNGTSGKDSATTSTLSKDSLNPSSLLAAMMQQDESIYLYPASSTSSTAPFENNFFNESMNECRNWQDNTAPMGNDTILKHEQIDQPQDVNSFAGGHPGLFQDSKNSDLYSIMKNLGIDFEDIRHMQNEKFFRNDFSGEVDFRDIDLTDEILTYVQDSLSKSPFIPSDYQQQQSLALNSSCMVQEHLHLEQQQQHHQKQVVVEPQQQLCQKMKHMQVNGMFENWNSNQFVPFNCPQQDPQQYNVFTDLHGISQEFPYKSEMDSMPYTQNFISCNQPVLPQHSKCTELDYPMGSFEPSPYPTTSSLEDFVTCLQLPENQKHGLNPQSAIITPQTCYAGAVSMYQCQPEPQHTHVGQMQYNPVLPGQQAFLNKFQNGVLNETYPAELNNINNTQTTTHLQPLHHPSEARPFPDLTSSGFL
Efflux pump inh = inhibitors of Candida antifungal efflux pumps expressed in yeast; S. cerevisiae Candida pump triplex, Nile Red efflux; inhibition, % at 10 µM; 330,000 compounds, 0.44% hits;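 active = plate passing quality check with inhibition over a set limit, or well fluorescence over plate mean plus 4 SD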;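 note: Nile Red retained in pooled yeast measured as flow cytometry median fluorescence; 0% = buffer negative control and 100% = Enniatin B positive control; higher means more Nile Red kept so more efflux inhibition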
SMARCA2 conf = confirmation of SMARCA2 (BRM) function activators | shares compounds with SMARCA2 act | MG213 cells, MMTV-luciferase with dexamethasone, luminescence, overnight; MG213 cells expressing E1A, Rb sequestered; DMSO wells 0%, reference activator 100% | activation, % at 9.1 µM | 3,500 compounds, 30% hits;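 active = activation above its plate's cutoff, the mean activation of tested wells plus 3 SD, cut at about 7.9% in these data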
VP16 Luc act = GAL4-VP16 reporter activation counter-screen | 3,500 compounds, 41% hits | shares compounds with SMARCA2 act | HEK293 GAL4-VP16 pG5luc reporter, luciferase luminescence; scaled: DMSO wells 0%, SAHA wells 100% | activation, % at 9.1 µM | AID 686939;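 active = activation above the solvent-only control well mean plus 3 SD, averaged across control plates, cut at about 5.2% in these data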
Starred values were filed as active, the others as inactive; . = no result given.

SMILES | SMARCA2 act | TbMetRS inhib | TAG inh | AHR act | Efflux pump inh | SMARCA2 conf | VP16 Luc act
CC1=CC2=NC(=O)/C(=C\c3cc(C)n(-c4cccc(Cl)c4)c3C)C(=N)N2O1 | 9.1* | -1.7 | . | 1.2 | -0.6 | -4.0 | 1.5
CC(C)c1cccc(-c2csc(C(O)c3ccco3)n2)c1 (stereo not drawn) | 9.2* | 0.5 | 3.7 | . | . | 6.0 | 4.3
CN[C@H]1C[C@@H](c2ccccc2Br)N(C(C)=O)C[C@H]1CO | 1.4 | . | . | . | . | . | .
COc1ccc(OC)c(Nc2nc(NCCC(C)C)nc(N)c2[N+](=O)[O-])c1 | -3.9 | 0.4 | -6.7 | 20.3 | 0.1 | . | .
CCOc1ccc(C2C=C(c3ccccc3)Nc3ncnn32)cc1 (stereo not drawn) | . | . | . | 39.1 | -0.1 | . | .
CC(C)c1ccc(NC(=O)CSc2nnc(-c3ccco3)n2C)cc1 | -1.6 | . | . | . | . | . | .
O=S1(=O)c2c(cccc2N2CCSCC2)Oc2ccccc2CN1Cc1cn(Cc2ccc(Cl)cc2)nn1 | -2.5 | . | . | . | . | . | .
COc1ccc(-c2cn3cccc(C)c3n2)cc1Br | 10.0* | -0.9 | . | 12.3 | -0.1 | 6.8 | 14.3*
CCOc1ccc(NC(=O)c2nccnc2CO)cc1 | 9.8* | -0.6 | . | 4.5 | -0.1 | 4.0 | 9.8*
COCCCn1c(=O)/c(=C\c2ccccc2OC(F)F)s/c1=C(/C#N)C(=O)NC(C)C | 14.0* | -0.3 | . | 4.0 | -6.7 | 4.8 | 1.8
O=C(CSc1nc2ccc([N+](=O)[O-])cc2[nH]1)NC1CCCCCC1 | -4.6 | 3.5 | . | 19.8 | -0.1 | . | .
COc1cccc(C(=O)n2ccc3ccc(-c4ccc5ccn(C(=O)c6cccc(OC)c6)c5c4)cc32)c1 | -2.0 | . | . | . | . | . | .
O=C(CNc1cccc(Cl)c1)c1ccc(Br)cc1 | 8.9* | -0.6 | . | -1.4 | 0.3 | 9.8* | -0.6
O=C(COC(=O)C1=NNC(=O)CC1)NCCc1ccccc1 | -3.2 | -0.3 | -3.4 | -1.7 | 0.0 | . | .
CCOC(=O)CSC1=NC(=O)/C(=C\c2ccc(Cl)cc2)S1 | 9.3* | 0.4 | -18.2 | 6.8 | -0.4 | 4.6 | 3.6
O=C(CN1C(=O)S/C(=C/C=C/c2ccccc2)C1=O)Nc1ccc(C(=O)O)cc1 | 12.2* | 0.1 | 0.0 | 0.8 | -0.1 | 0.7 | 0.5
CCOC(=O)[C@]12CCCCC/C=C\1N(CCc1ccc(Cl)cc1)C(=O)[C@H]2CC(=O)NCCCN1CCCC1=O | -1.9 | . | . | . | . | . | .
CC(C)C(=O)Nc1cccc(NC(=O)c2ccc(Cl)cc2Cl)c1 | 8.5* | 0.0 | . | 3.8 | -0.1 | 0.0 | 2.7
CCNS(=O)(=O)c1ccc(OCCNS(C)(=O)=O)cc1 | 8.1* | -0.9 | . | -1.3 | -0.1 | 0.2 | -0.1
Cc1ccc(CCNC(=O)CCS(=O)(=O)c2cc3c(cc2C)NC(=O)CO3)cc1 | 12.0* | 0.1 | -2.6 | 1.5 | -0.1 | 1.8 | -0.8
COc1ccc2c(c1OC)C(=O)OC2Nc1nc(-c2cc3cc(Br)ccc3oc2=O)cs1 (stereo not drawn) | 9.2* | 0.1 | 5.0 | 1.4 | 0.1 | 11.9* | 7.9*
COc1cc(C(=O)NC2CCCCN(C(C)C)C2=O)cc(OC)c1OC (stereo not drawn) | -0.1 | . | . | . | . | . | .
COc1ccccc1OCCn1nnc2ccccc21 | 10.7* | -0.2 | . | 0.3 | 0.0 | 7.1 | 4.7
O=C(O)CCc1c(C(=O)O)[nH]c2ccccc12 | 0.3 | -0.8 | 7.6 | 2.5 | 0.0 | . | .
O=[N+]([O-])c1cccc(-c2cnc3ccccc3n2)c1 | 4.4 | 1.3 | -10.5 | 28.5 | 0.0 | . | .
SMILES | SMARCA2 act | TbMetRS inhib | TAG inh | AHR act | Efflux pump inh | SMARCA2 conf | VP16 Luc act
O=C(CCc1nc(-c2ccccc2F)no1)NCCc1c[nH]c2ccccc12 | -0.4 | . | . | . | . | . | .
Cn1cc(CCOCc2ccc(Br)cc2)c2ccccc21 | -1.4 | . | . | . | . | . | .
N#Cc1c(NC(=O)C2CC2)sc2c1CCCCC2 | 8.9* | 0.7 | . | -0.1 | 0.0 | 6.9 | 7.4*
Cc1cc(C)nc(NC(=O)NC(=O)c2ccccc2)n1 | -1.1 | 0.1 | 25.5 | 16.3 | 0.0 | . | .
COC(=O)[C@]12C[C@H](CC(=O)N3CCCC3)C(=O)N(Cc3ccc(Cl)cc3Cl)C1=C[C@H](C1CCCC1)O[C@@H]2C | -2.0 | . | . | . | . | . | .
CN(C)c1ncnc2c1nnn2C1OC(CO)C(O)C1O (stereo not drawn) | 12.9* | -0.3 | 43.2 | . | . | 16.7* | -2.8
